The list is not random: actives were taken first. Their share in the collection is about 2.3%.
TRPC6 act: mouse TRPC6 channel activators, primary screen, cell-based, HEK293, membrane potential dye | Short transient receptor potential channel 6 (Mus musculus), Q61143 | HEK293-TRPC6 membrane potential dye fluorescence; active compounds read high | B-score at 10 µM | 310,000 tested, 0.13% active;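 active = B-score of the integrated fluorescence ratio above library mean plus 3 SD, and starting fluorescence ratio within library mean plus 5 SD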;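 also: higher score means more depolarization so channel activation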
Target sequence (Q61143 whole entry, looked up): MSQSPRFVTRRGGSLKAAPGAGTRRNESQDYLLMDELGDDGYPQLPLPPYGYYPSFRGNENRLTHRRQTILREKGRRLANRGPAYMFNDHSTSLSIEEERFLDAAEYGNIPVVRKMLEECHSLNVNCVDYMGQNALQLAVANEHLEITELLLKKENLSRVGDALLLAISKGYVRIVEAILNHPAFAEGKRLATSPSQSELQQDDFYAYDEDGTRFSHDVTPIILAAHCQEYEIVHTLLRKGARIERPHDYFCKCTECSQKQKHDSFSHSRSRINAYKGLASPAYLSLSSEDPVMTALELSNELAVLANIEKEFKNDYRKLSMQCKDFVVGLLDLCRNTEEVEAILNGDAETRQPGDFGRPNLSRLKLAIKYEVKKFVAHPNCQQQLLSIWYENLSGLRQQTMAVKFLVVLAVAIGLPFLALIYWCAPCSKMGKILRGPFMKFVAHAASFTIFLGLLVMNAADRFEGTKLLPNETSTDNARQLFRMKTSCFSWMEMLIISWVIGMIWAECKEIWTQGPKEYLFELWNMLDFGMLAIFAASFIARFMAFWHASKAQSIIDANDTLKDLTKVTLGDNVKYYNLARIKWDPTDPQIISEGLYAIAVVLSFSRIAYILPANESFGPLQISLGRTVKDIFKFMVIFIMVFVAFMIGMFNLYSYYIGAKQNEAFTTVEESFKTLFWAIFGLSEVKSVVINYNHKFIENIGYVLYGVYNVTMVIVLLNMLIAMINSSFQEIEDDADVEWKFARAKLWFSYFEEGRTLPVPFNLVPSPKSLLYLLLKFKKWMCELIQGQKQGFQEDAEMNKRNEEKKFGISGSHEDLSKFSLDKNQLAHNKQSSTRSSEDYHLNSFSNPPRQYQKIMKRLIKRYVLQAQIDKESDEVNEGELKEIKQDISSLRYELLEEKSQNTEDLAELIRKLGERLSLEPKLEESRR
TRPC4 PAM: positive allosteric modulators of TRPC4, primary screen, cell-based, mouse TRPC4beta, HEK293 mu-opioid, Fluo-4 calcium. Short transient receptor potential channel 4 (Mus musculus), Q9QUQ5. DAMGO EC20, Fluo-4 Ca2+ flux; active compounds read high. B-score at 10 µM. 310,000 tested, 0.42% active. AID 2227, 2009;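 active = B-score of calcium response area above 5 SD of library B-scores, with initial fluorescence ratio within 5 SD of library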;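 also: B-score of integrated fluorescence ratio over time as area under calcium response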
TRPC6 inh: mouse TRPC6 channel inhibitors, primary screen, cell-based, HEK293, membrane potential dye. Short transient receptor potential channel 6 (Mus musculus), Q61143. ACh-evoked depolarization; active compounds read low. B-score at 10 µM. 310,000 tested, 1.1% active;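 active = B-score under library mean minus 3 SD, initial fluorescence not abnormally high, positive integrated signal ratio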;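 also: B-score derived from integrated fluorescence ratio over the kinetic read; more negative B-score means stronger inhibition of depolarization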
TRPC4 act: activators of mouse TRPC4 channel, primary screen, Fluo4 calcium, HEK293 TRPC4beta/mu-opioid cells; Fluo4 calcium fluorescence; active compounds read high; B-score at 10 µM; 310,000 tested, 0.49% active;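 active = B-score above 5 SD of library B-scores, and initial fluorescence ratio not above library mean plus 5 SD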;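 also: positive B-score marks a calcium rise read as TRPC4 activation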
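Assay system: HEK293 cells stably co-expressing mouse TRPC4beta and mu-opioid receptor / Timing: Fluo4 dye loading 45 min at room temperature, 110 s recording / Signal: Fluo4 calcium-sensitive dye fluorescence, kinetic, 1 Hz baseline / Read-out: integrated baseline-normalised fluorescence ratio, converted to per-well B score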
TRPC4 inh: inhibitors of mouse TRPC4 channel, primary screen, Fluo4 calcium, HEK293 TRPC4beta/mu-opioid cells. 300,000 tested, 0.39% active. DAMGO-evoked Fluo4 calcium flux; active compounds read low. AID 2247, 2010. B-score at 10 µM;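 active = B-score over 3 SD under the library average, no early fluorescence shift, positive overall ratio signal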
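Assay system: HEK293 cells with stable TRPC4beta plus mu-opioid receptor expression. Dosing: single dose. Measured by: Fluo4 Ca2+ flux fluorescence. Also added: DAMGO in two steps, submaximal then maximal. Read-out: B score from integrated Fluo4 fluorescence ratio.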
* = called active by the depositor; i = inactive.

SMILES | TRPC6 act | TRPC4 PAM | TRPC6 inh | TRPC4 act | TRPC4 inh
Cc1cc(N2CCCN(C)CC2)nc2cc(Cl)ccc12 | i | 13* | i | i | i
CCOC(=O)CC(NS(=O)(=O)c1ccc(OC)c(C)c1)c1cccc([N+](=O)[O-])c1 (configuration not stated) | i | i | i | i | -6*
CCOc1ccc(Br)cc1C(=O)N/N=C/c1c[nH]c2ccccc12 | i | i | i | i | i
COc1ccc(NC(=O)COc2coc(CN3c4ccccc4CC3C)cc2=O)cc1 (configuration not stated) | i | i | i | i | i
COC(=O)C1=C(C)N(Cc2ccccc2)C(=NCCc2ccccn2)N[C@H]1c1cccc(F)c1 | i | i | i | 88* | i
Cc1ccc(S(=O)(=O)Nc2cc(C)c(O)c(Sc3n[nH]c(C)n3)c2)cc1 | i | i | i | i | i
O=C(NCCCN1CCOCC1)/C(=C/c1ccco1)NC(=O)c1ccccc1 | i | i | i | i | i
COc1ccc(C(CNC(=O)c2oc3c(Cl)cccc3c2C)N2CCCC2)cc1 (configuration not stated) | i | i | i | i | i
N#Cc1cccc(Nc2c3c(nc4ccccc24)CCC3)c1 | i | i | i | i | i
CCc1cc(C(=O)N/N=C/c2ccc(OC)cc2)c2ccccc2n1 | i | i | i | i | i
Cc1ccc(N2CCN(c3ccc(NCc4nc5ccccc5n4C)cc3)CC2)cc1 | i | i | i | 122* | i
CCCSc1cc(N)cc([N+](=O)[O-])c1 | i | i | i | i | -5*
O=C(CN1CCN(CCN2C(=O)c3cccc4cccc(c34)C2=O)CC1)c1ccc(F)cc1 | i | i | i | i | i
CS(=O)(=O)Nc1ccc2c(c1)C(=O)OC2 | i | i | i | i | i
Cc1sc2ccc3sccc3c2[n+]1C | i | i | -5.4* | i | i
O=C1CCCC(=O)N1c1ccc(N2CCN(c3ccc([N+](=O)[O-])cc3)CC2)c([N+](=O)[O-])c1 | i | 21* | i | i | i
CN1CCN(C2=Nc3cc(F)ccc3Cc3ccccc32)CC1 | i | i | -5.2* | i | i
CCn1c(-c2ccccc2)csc1=Nc1ccc(O)cc1 | i | i | i | i | -5*
Cc1cc(Br)cc2c1NC(=O)C2(c1c(C)n(C)n(-c2ccccc2)c1=O)c1c(C)n(C)n(-c2ccccc2)c1=O | i | i | i | i | i
NC(=O)c1ccc(NC(=O)COC(=O)/C=C/c2ccc3c(c2)OCO3)cc1 | i | i | i | i | i
CC(C)C(=O)Nc1c2c(nc3ccccc13)N(C)CC2 | i | i | i | i | i
CCN(CC)S(=O)(=O)c1ccc(C)c(N=C=S)c1 | i | i | i | i | i
Cc1nn2c(N3CCN(C)CC3)c3c(nc2c1-c1ccccc1)CCCC3 | i | 28* | i | i | i
CCN1CCN(c2c(Cl)cccc2NC(=O)c2ccc([N+](=O)[O-])o2)CC1 | i | i | -8.7* | i | i
Clc1ccc(N=C2SCC3CCCCN23)cc1 (configuration not stated) | i | 23* | i | i | i
Cc1cc(C)n(-c2ccc(S(=O)(=O)N3CCCC3)cc2[N+](=O)[O-])n1 | i | i | i | i | i
CC(C)N(CCCNC(=O)C1CCN(S(=O)(=O)N2CCOCC2)CC1)Cc1ccccc1 | i | i | i | i | i
O=C(Nc1ccc(S(=O)(=O)NCc2ccccc2)cc1)Nc1ccc2c(c1)OCO2 | i | i | i | i | i
OC1(c2cccs2)CN(c2ccc(Cl)cc2)C2=[N+]1CCCC2 (configuration not stated) | i | i | i | i | -6*
COc1ccc(NC(=O)CN2C(=O)NC(c3ccccc3)(c3ccccc3)C2=O)cc1OC | i | i | i | i | i
